OX1R antag-1: blocks the human orexin 1 receptor; 0.43% of 330,000 active; inhibition, % at 5 µM; O43613; CHO/OX1R cells, Fluo-8 calcium fluorescence, orexin A;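 active = inhibition above its plate's threshold, mean inhibition of all tested compounds on the plate plus 3 SD, cut at about 37% in these data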
Target sequence (O43613 whole entry, looked up): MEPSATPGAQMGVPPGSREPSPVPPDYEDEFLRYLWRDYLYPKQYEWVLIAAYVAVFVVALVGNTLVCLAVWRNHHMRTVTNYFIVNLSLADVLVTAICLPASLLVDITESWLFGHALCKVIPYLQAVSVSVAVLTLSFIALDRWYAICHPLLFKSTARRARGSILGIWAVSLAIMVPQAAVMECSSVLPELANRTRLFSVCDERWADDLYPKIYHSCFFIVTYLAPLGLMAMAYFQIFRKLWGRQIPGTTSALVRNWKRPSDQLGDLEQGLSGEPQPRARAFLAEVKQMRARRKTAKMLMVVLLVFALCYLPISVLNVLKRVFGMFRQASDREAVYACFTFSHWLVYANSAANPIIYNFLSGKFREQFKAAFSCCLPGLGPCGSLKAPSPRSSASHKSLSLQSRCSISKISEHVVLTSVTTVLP
CHO-K1 Ca ag: nonselective activator or artifact in parental CHO-K1 cells; Fluo-8 calcium fluorescence; scaled to maximal ATP response, vehicle zero; activation, % at 3 µM; 0.48% of 360,000 active; AID 602248; in the data active = activation above about 15%;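 also: untransfected CHO-K1 host cells lacking M1 receptor as counterscreen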
OX1R antag-2: OX1R (human) antagonism; O43613; OX1R-expressing cells, FRET antagonist read-out; inhibition, % at 6.6 µM; 1.8% of 330,000 active; AID 485270; in the data active = inhibition mostly above about 38%, no sharp cut-off; inactive = mostly below about 40%
CHO parental Ca: counter-screen: ATP calcium response change in parental CHO cells | parental CHO-K1, ATP-induced calcium, Fluo-8 fluorescence | inhibition, % at 5.6 µM | 0.63% of 330,000 active | AID 463079;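 active = inhibition above that plate's mean sample inhibition plus 3 SD, cut at about 26% in these data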
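Material: Parental CHO cells | Reagent: ATP | Compound dosing: Single nominal dose of 5.6 µM per compound | Detection: Intracellular calcium via Fluo-8 no-wash fluorescent dye | Read-out: % inhibition of ATP-induced calcium mobilization | Benchmarks: Low control ATP plus DMSO, high control DMSO only | Replicates: Singlicate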
CHO-K1 Ca antag: M1 antagonist counterscreen hit in parental CHO-K1 cells | ATP-induced calcium, Fluo-8 fluorescence | inhibition, % at 3 µM | 0.6% of 360,000 active | AID 602250;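 active = inhibition above a per-plate cutoff, the plate's mean sample inhibition plus 3 SD, cut at about 24% in these data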
M1 PAM parental: nonselective activator or artifact in parental CHO-K1 calcium assay | 0.02% of 360,000 active | ATP EC20, Fluo-8 calcium fluorescence; 0% at ATP EC20, 100% at ATP max | activation, % at 3 µM;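 active = activation above the run cutoff, the mean activation of all test compounds plus 3 SD, cut at about 40% in these data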;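 also: peak over basal fluorescence ratio in a 140 s read after ATP addition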
Numbers stand for hits; i = inactive; nt = no result given. An excerpt weighted towards active compounds, which were near 2.9% of everything screened.

SMILES	OX1R antag-1	CHO-K1 Ca ag	OX1R antag-2	CHO parental Ca	CHO-K1 Ca antag	M1 PAM parental
O=C(OC(c1ccccc1)c1nccc2ccccc12)c1cc([N+](=O)[O-])cc([N+](=O)[O-])c1 (stereo unspecified)	i	i	62	i	i	i
O=C(CCc1nnc(CCC2CCCCC2)o1)NCCn1cccn1	i	i	i	i	i	i
O=C(CCC(=O)N1CCN(S(=O)(=O)c2ccc([N+](=O)[O-])cc2)CC1)N1CCOCC1	i	i	48	i	i	i
O=C(NCCCn1ccnc1)c1ccc(Cl)cc1[N+](=O)[O-]	i	i	i	i	i	i
Cc1[nH]n(-c2ccc([N+](=O)[O-])cc2)c(=O)c1C=NCCN1CCN(C(=O)C(C)C)CC1	i	i	i	26.9	i	i
COc1ccc(-c2nnc(NC(=O)C3CCCN3S(=O)(=O)c3cccs3)o2)cc1 (stereo unspecified)	i	i	i	i	i	i
COc1cc(/C=C/C(=O)c2ccc3c(c2)OCO3)cc(Cl)c1O	49	23	i	44	i	i
COc1ccccc1NC(=S)N1CCc2cc(OC)c(OC)cc2C1	i	i	i	i	24.4	i
Cn1c(=O)c2[nH]c(COc3ccc(C(C)(C)C)cc3)nc2n(C)c1=O	46	i	i	54	i	i
N=c1c(C(=O)NCCN2CCOCC2)cc2c(=O)n3ccccc3nc2n1CCCN1CCOCC1	i	i	69	i	i	i
CCN(CC)S(=O)(=O)c1cccc(NC(=O)/C=C/c2cccc([N+](=O)[O-])c2)c1	i	16	i	i	i	i
COc1ccc(OC)c(NC(=O)CCNS(=O)(=O)c2cc(Br)cnc2N)c1	i	i	i	i	i	i
COc1cccc(NC(=O)CN(C)C(=O)CN2C(=O)c3ccc([N+](=O)[O-])cc3C2=O)c1	i	i	47.9	i	i	i
O=C(Nc1ccc2ccccc2c1)c1ccccc1O	i	i	54.8	i	i	i
Cc1cc(C)c(S(=O)(=O)Nc2cc(SCC(=O)O)c(O)c3ccccc23)cc1C	i	nt	58	i	nt	nt
CCOC(=O)N1CCC(N2Cc3cccc(C(=O)NC(C)c4ccc5c(c4)OCCO5)c3C2=O)CC1 (stereo unspecified)	i	i	i	i	42	i
COc1ccc(S(=O)(=O)N2CC3C4C=CC(C4)C3C2)cc1 (stereo unspecified)	i	i	i	i	i	i
COCCNC(=O)/C(C#N)=C1\N=C(NC(=O)c2cccs2)c2ccccc21	i	i	42	i	i	i
CN(CCO)S(=O)(=O)c1ccc2c(c1)C(=NNC(N)=O)c1cc(S(=O)(=O)N(C)CCO)ccc1-2	i	i	i	i	i	i
COC(=O)C(=Cc1ccc(-c2ccsc2C(=O)OC)o1)C(=O)OC	i	i	49.9	i	i	i
CCCCN(C=O)c1c(CC)nc2c(OCC3CCCCC3)cccn12	nt	i	nt	nt	i	i
CCN(CC)S(=O)(=O)c1cccc(NC(=O)COC(=O)c2cc(=O)c3ccccc3o2)c1	i	i	i	i	i	i
CCOC(=O)C(=CNc1cc(C)ccc1-n1cccc1)C(=O)OCC	i	i	i	i	i	i
O=C(N/N=C/c1cccnc1)c1ccccc1NS(=O)(=O)c1cccs1	i	i	i	i	i	i
CC(=O)c1ccc(NC(=O)Cn2cnc(S(=O)(=O)N3CCc4ccccc43)c2)cc1	i	i	i	i	25	i
SMILES	OX1R antag-1	CHO-K1 Ca ag	OX1R antag-2	CHO parental Ca	CHO-K1 Ca antag	M1 PAM parental
CC(C)CN(C(=O)COC(=O)CSc1ccccc1F)c1c(N)n(Cc2ccccc2)c(=O)[nH]c1=O	i	i	i	i	61	i
COc1ccc(C=C2C(=O)OC(C)(C)OC2=O)cc1OC	i	i	i	i	i	i
O=C(CSc1cccs1)Nc1ccc2ccccc2c1	i	i	41	i	i	i
CC1(c2ccc(OC(F)F)cc2)NC(=O)N(CC(=O)Nc2ccc(OC(F)F)cc2)C1=O (stereo unspecified)	53	33	i	36	28	i
O=C(O)CC(C(=O)OCC1CCCO1)N1CCOCC1 (stereo unspecified)	i	i	i	i	i	i
Cc1cc(C)c2nc(NC(=O)C3CSC4(C)CCC(=O)N34)sc2c1 (stereo unspecified)	i	i	i	i	i	i
CN(C)c1ccc(NC(=O)c2cccc(C(=O)Nc3ccc(N(C)C)cc3)n2)cc1	i	i	i	i	28	i
O=C(O)c1ccc2c3c(cccc13)C(=O)N(c1ccccc1)C2=O	i	i	58	i	i	i
C#CCOCCOCCOCCNc1nc(N2CCN(C(=O)CCCCCCCCCCNC(=O)Cn3cc(C[C@@H](C)O)nn3)CC2)nc(N2CCN(C(=O)CCCCCCCCCCNC(=O)[C@@H]([C@H](C)CC)n3cc(CCCCCN)nn3)CC2)n1	i	i	i	i	i	i
O=[N+]([O-])c1ccc(O)c2ncccc12	i	i	i	i	i	i
CCOc1ccc(NC(=O)CC(Cc2cc(C)cc(C)c2)C(=O)O)cc1 (stereo unspecified)	nt	i	nt	nt	i	i
Cc1noc(C)c1NC(=O)N(C)C[C@@H]1Oc2c(NC(=O)c3ccncc3)cccc2C(=O)N([C@H](C)CO)C[C@@H]1C	i	i	i	i	i	i
Cc1ccc2c(c1)C(=O)c1c(C(=O)O)cccc1-2	i	i	i	i	i	i
CCOC(=O)c1ccc(Cl)c(S(=O)(=O)N2CCCC2)c1	i	i	i	i	i	i
N#C/C(=C/c1ccc(-c2ccc(S(N)(=O)=O)cc2)o1)c1nc2ccccc2s1	80.5	29.6	i	64.3	40.6	i
O=C(CSc1cccs1)Nc1cccc2ccccc12	i	i	i	i	i	i
COc1ccc(CCNC(=O)CCNS(=O)(=O)c2cccc3nsnc23)cc1OC	i	i	61	i	i	i
CC(NC(=O)COC(=O)c1cc(Cl)nc(Cl)c1)c1ccccc1 (stereo unspecified)	i	22.7	i	i	i	i
O=C(Nc1ccccc1F)c1ccc2snnc2c1	i	i	71	i	i	i
CC(=O)N(C)c1ccc(OCC(O)Cn2c3ccc(Cl)cc3c3cc(Cl)ccc32)cc1 (stereo unspecified)	i	i	i	67	i	i
Cc1ccc(NS(=O)(=O)c2cc(C(=O)Nc3cccnc3)ccc2C)cc1	nt	i	nt	nt	i	i
CCc1cc(Cn2nc(-c3ccccc3)cc2C(=O)NCc2cccs2)on1	i	i	i	50	i	i
COC(=O)C(NS(=O)(=O)c1ccc(N2CCCC2=O)cc1)c1ccccc1 (stereo unspecified)	i	i	i	i	i	i
CCN(CC)c1ccc2c(-c3ccc(S(=O)(=O)O)cc3S(=O)(=O)[O-])c3ccc(=[N+](CC)CC)cc-3oc2c1	93	41	i	75	i	i
O=C(NCc1n[nH]c(=S)n1-c1cccc(C(F)(F)F)c1)c1ccc(S(=O)(=O)N2CCCC2)cc1	i	i	50	i	i	i
COc1ccc(-c2nc(CSCC(=O)NCc3ccc4c(c3)OCO4)c(C)o2)cc1OC	i	i	i	i	i	i
Cc1ccccc1COC(=O)c1cc([N+](=O)[O-])ccc1N1CCOCC1	i	i	i	i	i	i
O=C(NC(=S)Nc1ccccn1)c1ccc([N+](=O)[O-])cc1	i	i	i	i	i	i
O=C(CN1C2CCCC1CC(NC(=O)C1CCCCC1)C2)NCc1ccc(F)cc1 (stereo unspecified)	i	i	i	i	i	i
COc1cccc(NC(=O)Nc2ccc(C(C)(C)C)cc2)c1	nt	19.2	nt	nt	45.5	i

Screens deposited in PubChem by The Scripps Research Institute Molecular Screening Center.
